ChEMBL document CHEMBL4007461, “Synthesis, Antiviral Potency, in Vitro ADMET, and X-ray Structure of Potent CD4 Mimics as Entry Inhibitors That Target the Phe43 Cavity of HIV-1 gp120” (J Med Chem, 2017)
Values after ≈ are worked out from the molar mass of the structure shown. Active and inactive are the calls of the source. No cut-off for these calls is given here.

Key:
[1] = Inhibition of HIV1 HXB2 gp120-mediated cell to cell fusion using human MAGI-CCR5 cells as indicator cells and Env/Tat-expressing HL2/3 cells as effector cells preincubated with MAGI-CCR5 cells for 1 hr followed by HL2/3 cells addition by beta-galactosidase reporter gene assay; conditions: Human immunodeficiency virus 1, HXB2
[2] = Inhibition of HIV1 reverse transcriptase by colorimetric assay; design: species or system Human immunodeficiency virus 1
Procedure, shortened: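 HIV-1 reverse transcriptase activity measured with a commercial colorimetric reverse transcriptase kit, following the maker's instructions.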

[3] = Inhibition of CYP1A in human liver microsomes using ethoxyresorufin as substrate after 5 mins in presence of NADPH by LC-MS/MS analysis
[4] = Aqueous solubility of the compound at 1 to 100 uM in PBS at pH 7.4 after 2 hrs by turbidimetric analysis; format: physicochemical
Procedure, shortened: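 DMSO stocks diluted 1:100 into phosphate-buffered saline pH 7.4, giving 1, 3, 10, 30 and 100 µM final in 1% DMSO. Seven replicate wells per concentration, incubated 2 h at 37 °C, absorbance read at 620 nm. Solubility taken as the concentration giving absorbance above the 1% DMSO vehicle.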

[5] = Apparent permeability from apical to basolateral side in human Caco2 cells at 10 uM at pH 7.4 by LC-MS/MS analysis; format: ADME, cell-based; conditions: Caco-2, pH 7.4
Procedure, shortened: (§1)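 Caco-2 cells, passage 40-60, seeded on Transwell inserts at 1 x 10^5 cells/cm2 and grown 20 days in DMEM. Monolayers equilibrated 40 min in HBSS. Donor: compound at 10 µM final, 1% DMSO, in HBSS pH 7.4 with lucifer yellow as integrity marker. Sampled at 120 min, A-B and B-A, in duplicate, by LC-MS/MS. Papp = (dQ/dt)/(C0 × A); efflux ratio = Papp(B-A)/Papp(A-B).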

[6] = Apparent permeability from basolateral to apical side in human Caco2 cells at 10 uM at pH 7.4 by LC-MS/MS analysis; format: ADME, cell-based; conditions: Caco-2, pH 7.4; procedure, shortened: as §1
[7] = (§2) Cytotoxicity against human TZM-bl cells incubated for 3 days by XTT assay; format: cell-based; conditions: TZM-bl cells
Procedure, shortened: (§3)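 TZM-bl cells, 1 x 10^4/well, cultured overnight at 37 °C. Compounds added at graded concentrations for three days.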

[8] = Unbound fraction in human plasma at 5 uM by LC-MS/MS based equilibrium dialysis; format: ADME, cell-free
[9] = target: Voltage-gated inwardly rectifying potassium channel KCNH2 (Homo sapiens, UniProt Q12809); assay: Inhibition of human ERG expressed in CHO cells by patch clamp electrophysiology assay; format: cell-based
Cytochrome P450 2C9 = Cytochrome P450 2C9 (Homo sapiens, UniProt P11712); assay: Inhibition of CYP2C9 in human liver microsomes using tolbutamide as substrate after 60 mins in presence of NADPH by LC-MS/MS analysis; format: ADME
[10] = Intrinsic clearance in human liver microsomes assessed per mg protein in presence of NADPH by LC-MS/MS analysis; format: ADME, microsome; conditions: read-out: CLH
Cytochrome P450 2D6 = Cytochrome P450 2D6 (Homo sapiens, UniProt P10635); assay: Inhibition of CYP2D6 in human liver microsomes using dextromethorphan as substrate after 5 mins in presence of NADPH by LC-MS/MS analysis; format: ADME
[11] = tested on: Human immunodeficiency virus 1; assay: Antiviral activity against ENV pseudotyped CCR5-tropic HIV1 subtype D QD435.100M.ENV.B5; format: functional; conditions: Human immunodeficiency virus 1, subtype D QD435.100M.ENV.B5
Procedure, shortened: (§4)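 Env-pseudotyped viruses made by co-transfecting HEK293T cells with an Env-deleted pSG3 backbone (8 µg) and an Env-expression plasmid (8 µg). Supernatants were harvested 2 days after transfection, filtered, titered and stored at −80 °C. They were used for single-cycle infection, and IC50 was taken from percent inhibition.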

[12] = tested on: Human immunodeficiency virus 1; assay: Antiviral activity against ENV pseudotyped CCR5-tropic HIV1 subtype C 225925-2, clone 22; format: functional; conditions: Human immunodeficiency virus 1, subtype C 225925-2, clone 22; procedure, shortened: as §4
Cytochrome P450 3A4 = Cytochrome P450 3A4 (Homo sapiens, UniProt P08684); assay: Inhibition of CYP3A4 in human liver microsomes using midazolam as substrate after 5 mins in presence of NADPH by LC-MS/MS analysis; format: ADME
[13] = tested on: Human immunodeficiency virus 1; assay: Antiviral activity against ENV pseudotyped CCR5-tropic HIV1 subtype D QA013.70I.ENV.M12; format: functional; conditions: Human immunodeficiency virus 1, subtype D QA013.70I.ENV.M12; procedure, shortened: as §4
[14] = Metabolic stability in human liver microsomes assessed as compound remaining at 45 mins in presence of NADPH by LC-MS/MS analysis; format: ADME, microsome; conditions: read-out: Stability
Cytochrome P450 2C19 = Cytochrome P450 2C19 (Homo sapiens, UniProt P33261); assay: Inhibition of CYP2C19 in human liver microsomes using mephenytoin as substrate after 60 mins in presence of NADPH by LC-MS/MS analysis; format: ADME
[15] = (§5) Cytotoxicity against human MT2 cells incubated for 4 days by XTT assay; format: cell-based; conditions: MT2 cells
Procedure, shortened: (§6)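 Run alongside the MT-2 multicycle infection assay. Compound at graded concentrations mixed with an equal volume of MT-2 cells (10^5 cells/ml). Medium replaced next day and culture continued four days.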

[16] = tested on: Human immunodeficiency virus 1; assay: Antiviral activity against HIV1 HXB2 pseudovirus infected in human TZM-bl cells assessed as inhibition of viral entry treated 2 to 4 hrs post infection measured after 48 hrs by luciferase reporter gene assay; format: functional, cell-based
Procedure, shortened: (§7)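 TZM-bl cells, 1 x 10^4/well, cultured overnight at 37 °C, then infected with HXB2 Env pseudovirus. Plates spun 30 min at 2090 g at 4 °C, then held 90 min at 37 °C. Unbound virus washed off with PBS and fresh medium added. Compounds given at 10-15 times their IC50 at set times after infection. Cells lysed at 48 h and luciferase read. Two independent experiments, each in triplicate.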

[17] = tested on: Human immunodeficiency virus 1; assay: Antiviral activity against HIV1 HXB2 pseudovirus infected in human TZM-bl cells assessed as inhibition of viral entry treated 1 hr post infection measured after 48 hrs by luciferase reporter gene assay; format: functional, cell-based; procedure, shortened: as §7
[18] = tested on: Human immunodeficiency virus 1; assay: Antiviral activity against HIV1 HXB2 pseudovirus infected in human TZM-bl cells assessed as inhibition of viral entry treated 8 hrs post infection measured after 48 hrs by luciferase reporter gene assay; format: functional, cell-based; procedure, shortened: as §7
TZM = assay: as §2; format: cell-based; conditions: tzm, 72 h; procedure, shortened: as §3
[19] = tested on: Human immunodeficiency virus 1; assay: Antiviral activity against X4 tropic HIV1 HXB2 infected in human TZM-bl cells pretreated with virus for 30 mins followed by 3 days incubation with cells by luciferase reporter gene based single cycle infection assay; format: functional, cell-based
Procedure, shortened: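 TZM-bl cells (1 x 10^4/well) were cultured overnight at 37 °C. HXB2-Env pseudovirus was preincubated 30 min with graded compound concentrations, then added to the cells for 3 days. Cells were washed and lysed, and luciferase was read. IC50 came from percent inhibition.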

[20] = tested on: Human immunodeficiency virus 1; assay: Antiviral activity against HIV1 3B infected in human MT2 cells assessed as inhibition of p24 antigen production pretreated with virus for 30 mins followed by 4 days incubation with cells by sandwich ELISA based multicycle infection assay; format: functional, cell-based
Procedure, shortened: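 MT-2 cells were infected with HIV-1 IIIB at 100 TCID50 and preincubated 30 min with graded compound concentrations. Medium was replaced next day. Supernatants were collected 4 days post-infection, lysed with equal volume 5% Triton X-100, and p24 was measured by sandwich ELISA. IC50 came from percent inhibition of p24.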

MT2 = assay: as §5; format: cell-based; conditions: mt2, 96 h, 96 h; procedure, shortened: as §6

Sequence of Cytochrome P450 2C9 (P11712 whole entry): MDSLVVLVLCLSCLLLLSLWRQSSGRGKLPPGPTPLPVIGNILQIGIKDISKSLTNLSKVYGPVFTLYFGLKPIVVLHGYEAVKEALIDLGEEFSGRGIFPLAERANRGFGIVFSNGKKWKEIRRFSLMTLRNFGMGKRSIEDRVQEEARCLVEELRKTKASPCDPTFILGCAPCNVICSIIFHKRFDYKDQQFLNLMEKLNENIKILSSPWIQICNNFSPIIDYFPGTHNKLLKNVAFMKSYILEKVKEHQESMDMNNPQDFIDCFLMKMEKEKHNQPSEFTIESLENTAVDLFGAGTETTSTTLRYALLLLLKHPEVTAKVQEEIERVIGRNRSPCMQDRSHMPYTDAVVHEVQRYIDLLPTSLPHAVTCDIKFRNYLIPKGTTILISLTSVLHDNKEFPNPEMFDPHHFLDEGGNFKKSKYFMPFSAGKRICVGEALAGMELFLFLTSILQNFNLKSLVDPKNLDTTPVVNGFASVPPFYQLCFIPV
Sequence of Cytochrome P450 2C19 (P33261 whole entry): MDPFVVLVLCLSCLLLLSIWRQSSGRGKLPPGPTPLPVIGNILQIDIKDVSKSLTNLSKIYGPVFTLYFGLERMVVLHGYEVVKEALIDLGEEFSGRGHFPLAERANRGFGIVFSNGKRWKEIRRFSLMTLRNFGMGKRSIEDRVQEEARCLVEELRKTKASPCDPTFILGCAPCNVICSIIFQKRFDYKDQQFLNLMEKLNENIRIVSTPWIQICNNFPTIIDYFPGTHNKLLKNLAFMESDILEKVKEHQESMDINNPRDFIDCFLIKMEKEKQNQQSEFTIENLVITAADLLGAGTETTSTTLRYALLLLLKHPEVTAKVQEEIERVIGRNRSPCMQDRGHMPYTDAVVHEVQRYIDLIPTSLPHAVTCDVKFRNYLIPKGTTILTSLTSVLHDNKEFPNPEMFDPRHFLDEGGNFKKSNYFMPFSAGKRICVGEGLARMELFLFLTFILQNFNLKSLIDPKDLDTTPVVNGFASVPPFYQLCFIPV
Sequence of Voltage-gated inwardly rectifying potassium channel KCNH2 (Q12809 whole entry): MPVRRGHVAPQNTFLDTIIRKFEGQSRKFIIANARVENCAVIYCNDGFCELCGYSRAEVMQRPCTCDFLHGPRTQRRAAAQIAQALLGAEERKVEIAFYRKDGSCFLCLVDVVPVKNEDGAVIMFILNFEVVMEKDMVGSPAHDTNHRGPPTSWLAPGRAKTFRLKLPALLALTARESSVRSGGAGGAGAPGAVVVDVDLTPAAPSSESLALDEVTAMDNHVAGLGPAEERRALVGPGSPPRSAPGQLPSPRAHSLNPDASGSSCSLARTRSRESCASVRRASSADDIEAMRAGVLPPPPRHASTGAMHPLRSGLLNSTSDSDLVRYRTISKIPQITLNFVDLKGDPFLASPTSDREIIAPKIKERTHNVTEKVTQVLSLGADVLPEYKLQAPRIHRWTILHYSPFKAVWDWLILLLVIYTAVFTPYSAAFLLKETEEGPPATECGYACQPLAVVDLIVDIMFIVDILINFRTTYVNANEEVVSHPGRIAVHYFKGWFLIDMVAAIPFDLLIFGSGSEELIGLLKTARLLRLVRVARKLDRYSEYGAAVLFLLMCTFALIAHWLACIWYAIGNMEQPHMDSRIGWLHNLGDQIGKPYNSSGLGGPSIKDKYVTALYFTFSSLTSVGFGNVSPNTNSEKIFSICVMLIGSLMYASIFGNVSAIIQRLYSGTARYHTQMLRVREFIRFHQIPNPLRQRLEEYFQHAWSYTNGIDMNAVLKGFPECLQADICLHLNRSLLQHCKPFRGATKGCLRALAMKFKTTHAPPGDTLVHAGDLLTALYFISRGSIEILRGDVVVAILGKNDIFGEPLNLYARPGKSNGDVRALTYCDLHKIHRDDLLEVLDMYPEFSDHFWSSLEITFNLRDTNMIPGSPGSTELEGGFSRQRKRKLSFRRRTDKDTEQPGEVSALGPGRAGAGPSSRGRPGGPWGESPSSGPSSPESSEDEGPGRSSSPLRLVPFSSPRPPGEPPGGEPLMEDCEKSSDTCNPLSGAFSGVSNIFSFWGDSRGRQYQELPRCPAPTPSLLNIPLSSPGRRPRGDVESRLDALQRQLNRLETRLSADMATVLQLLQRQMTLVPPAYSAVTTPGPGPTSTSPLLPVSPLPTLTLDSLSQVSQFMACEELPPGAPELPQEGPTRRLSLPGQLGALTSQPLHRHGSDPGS
Sequence of Cytochrome P450 3A4 (P08684 whole entry): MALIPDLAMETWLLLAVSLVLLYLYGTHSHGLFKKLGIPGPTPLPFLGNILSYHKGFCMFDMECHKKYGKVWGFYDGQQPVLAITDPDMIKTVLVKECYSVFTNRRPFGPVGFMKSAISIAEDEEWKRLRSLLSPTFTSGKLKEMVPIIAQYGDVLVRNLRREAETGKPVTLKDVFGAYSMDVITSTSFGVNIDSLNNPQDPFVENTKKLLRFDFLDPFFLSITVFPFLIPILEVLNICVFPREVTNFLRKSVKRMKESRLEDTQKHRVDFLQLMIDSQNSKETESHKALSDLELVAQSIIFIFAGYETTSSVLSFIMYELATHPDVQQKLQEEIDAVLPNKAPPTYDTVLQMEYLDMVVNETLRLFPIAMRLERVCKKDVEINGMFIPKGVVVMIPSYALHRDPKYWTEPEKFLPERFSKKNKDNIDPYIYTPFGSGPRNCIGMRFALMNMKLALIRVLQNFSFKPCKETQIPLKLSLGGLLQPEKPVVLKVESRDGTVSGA
Sequence of Cytochrome P450 2D6 (P10635 whole entry): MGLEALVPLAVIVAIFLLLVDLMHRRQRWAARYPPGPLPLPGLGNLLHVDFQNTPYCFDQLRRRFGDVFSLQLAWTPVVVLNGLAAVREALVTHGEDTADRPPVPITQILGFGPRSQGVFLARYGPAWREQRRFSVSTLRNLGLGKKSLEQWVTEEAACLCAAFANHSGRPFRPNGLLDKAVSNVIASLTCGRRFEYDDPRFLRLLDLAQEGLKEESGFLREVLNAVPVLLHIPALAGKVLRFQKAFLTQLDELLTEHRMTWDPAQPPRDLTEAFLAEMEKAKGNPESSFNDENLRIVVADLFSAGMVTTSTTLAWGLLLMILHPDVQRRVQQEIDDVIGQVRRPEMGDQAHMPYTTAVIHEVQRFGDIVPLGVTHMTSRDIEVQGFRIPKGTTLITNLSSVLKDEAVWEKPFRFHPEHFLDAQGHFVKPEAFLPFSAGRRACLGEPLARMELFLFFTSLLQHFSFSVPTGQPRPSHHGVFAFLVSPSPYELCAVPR

SMILES | CC50 (TZM) [µM] | IC50 [19] [µM] | IC50 [20] [µM] | CC50 (MT2) [µM] | other results
CC1(C)CC(NC(=O)C(=O)Nc2ccc(Cl)cc2)CC(C)(C)N1 |  |  |  |  | IC50 [1]: 2.9 µM; IC50 [2]: > 300 µM
COc1cnc(-n2cnc(C)n2)c2[nH]cc(C(=O)C(=O)N3CCN(C(=O)c4ccccc4)CC3)c12 |  |  |  |  | IC50 [3]: > 25 µM; solubility kinetic at 2 h [4]: > 100 µM; Papp A→B at 10 µM [5]: 7.62 ×10⁻⁶ cm/s; Papp B→A at 10 µM [6]: 37.4 ×10⁻⁶ cm/s
Cc1nc(C(NC(=O)c2ccc(-c3ccc(Cl)cc3)[nH]2)C2CCCCN2)sc1CO (configuration not stated) |  |  |  |  | IC50 [1]: 6.1 µM; CC50 at 72 h [7]: 23.6 µM; IC50 [3]: > 25 µM; fraction unbound at 5 µM [8]: 0.114; IC50 [9]: 3.8 µM; IC50 (Cytochrome P450 2C9): > 25 µM; microsomal CLint [10]: < 10 µL/min/mg; IC50 (Cytochrome P450 2D6): > 25 µM; solubility kinetic at 2 h [4]: 65 µM (≈ 28.9 µg/mL); IC50 [11]: 1.4 µM; Papp A→B at 10 µM [5]: 2.31 ×10⁻⁶ cm/s; IC50 [12]: 1.1 µM; IC50 [2]: 47 µM; IC50 (Cytochrome P450 3A4): > 25 µM; IC50 [13]: 0.79 µM; remaining at […] [14]: 84%; IC50 (Cytochrome P450 2C19): > 25 µM; CC50 at 96 h [15]: 24.8 µM; Papp B→A at 10 µM [6]: 31.3 ×10⁻⁶ cm/s
COc1ccnc2[nH]cc(C(=O)C(=O)N3CCN(C(=O)c4ccccc4)C[C@H]3C)c12 |  |  |  |  | inhibition [16]: inactive; inhibition [17]: Active
Cc1nnc(C(=O)NC(C)(C)c2nc(C(=O)NCc3ccc(F)cc3)c(O)c(=O)n2C)o1 |  |  |  |  | inhibition [18]: inactive
c1cc(CN2CCCNCCNCCCNCC2)ccc1CN1CCCNCCNCCCNCC1 |  |  |  |  | inhibition [16]: inactive; inhibition [17]: Active
Cc1cc(-c2ccc(Cl)cc2)[nH]c1C(=O)NC(CN)c1nc(C)c(CO)s1 (stereo in doubt; 27B) | 27.2 | 2.2 | 4.1 | 24.9 | 
Cc1cc(C(=O)NC(CN)c2nc(C)c(CO)s2)[nH]c1-c1ccc(Cl)cc1 (stereo in doubt; 28A) | 22.2 |  |  | 18 | IC50 ([19]; Human immunodeficiency virus 1, HXB2, TZM-bl): 3.6 µM; IC50 ([20]; Human immunodeficiency virus 1, 3B, MT2): 5.3 µM
CNCC(NC(=O)c1ccc(-c2ccc(C)c(F)c2)[nH]1)c1nc(C)c(CO)s1 (stereo in doubt; 43B) | 34.2 | 1.6 | 0.95 | 30.6 | 
Cc1nc(C(CCN)NC(=O)c2ccc(-c3ccc(F)c(Cl)c3)[nH]2)sc1CO (stereo in doubt; 62B) | 24.5 | 8 | 9.3 | 24.9 | 
Cc1cc(-c2ccc(C(=O)NC(CCN)c3nc(C)c(CO)s3)[nH]2)ccc1F (stereo in doubt; 63B) | 38.2 | 7.8 | 3 | 34.7 | 
CNCCC(NC(=O)c1ccc(-c2ccc(F)c(Cl)c2)[nH]1)c1nc(C)c(CO)s1 (stereo in doubt; 65B) | 22.3 | 4.6 | 5.7 | 24.2 | 
CNCCC(NC(=O)c1ccc(-c2ccc(F)c(C)c2)[nH]1)c1nc(C)c(CO)s1 (stereo in doubt; 66B) | 36.4 | 4.9 | 5 | 25.3 | 
Cc1nc(C(CCN(C)C)NC(=O)c2ccc(-c3ccc(F)c(Cl)c3)[nH]2)sc1CO (stereo in doubt; 68B) | 22 | 1.8 | 4.4 | 22 | 
Cc1cc(-c2ccc(C(=O)NC(CCN(C)C)c3nc(C)c(CO)s3)[nH]2)ccc1F (stereo in doubt; 69B) | 23.5 | 4.8 | 2.9 | 23.5 | 
NCC(NC(=O)c1ccc(-c2ccc(Cl)cc2)[nH]1)c1ncc(CO)s1 (stereo in doubt; 81B) | 37.1 | 0.75 | 1.8 | 34.5 | 
NCC(NC(=O)c1ccc(-c2ccc(Cl)c(F)c2)[nH]1)c1ncc(CO)s1 (stereo in doubt; 82B) | 33 | 0.57 | 1.2 | 36 | 
CNCC(NC(=O)c1ccc(-c2ccc(Cl)c(F)c2)[nH]1)c1ncc(CO)s1 (stereo in doubt; 86B) | 17.3 | 0.95 | 4 | 18.3 | 
CNCC(NC(=O)c1ccc(-c2ccc(C)c(F)c2)[nH]1)c1ncc(CO)s1 (stereo in doubt; 87B) | 27.4 | 1 | 0.99 | 28.3 | 
